Test results taken from ChEMBL document CHEMBL5214982, “Identification and Biochemical Characterization of Pyrrolidinediones as Novel Inhibitors of the Bacterial Enzyme MurA” (J Med Chem, 2022).
Activity calls are given as the source filed them. The calls are words filed in the database; no cut-off is given here.

Experiments:
[1] = molecular target: UDP-N-acetylglucosamine 1-carboxyvinyltransferase (Escherichia coli K-12) (UniProt P0A749); experiment: Inhibition of wild type his tagged Escherichia coli K12 MurA at 20 uM using UDP-N-acetylglucosamine as substrate preincubated with substrate for 30 mins prior to compound addition for 15 mins followed by DTT and PEP addition and measured after 30 mins by malachite green based microplate reader analysis relative to control; conditions: time 45.0 min
[2] = molecular target: UDP-N-acetylglucosamine 1-carboxyvinyltransferase (Escherichia coli K-12, UniProt P0A749); experiment: Inhibition of wild type his tagged Escherichia coli K12 MurA using UDP-N-acetylglucosamine as substrate […] for 15 mins followed by DTT and PEP addition and measured after 30 mins by malachite green based microplate reader analysis
[3] = tested on: UDP-N-acetylglucosamine 1-carboxyvinyltransferase (Escherichia coli K-12), P0A749 [C115D]; experiment: Inhibition of […] his tagged Escherichia coli K12 MurA C115D mutant at 2 uM using UDP-N-acetylglucosamine as substrate in presence of DTT and PEP by microplate reader analysis relative to control; conditions: time 45.0 min
Procedure, shortened: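 His-tagged C115D MurA preincubated directly with compounds (no UNAG preincubation) 15 min rt; fosfomycin and test compound each 2 μM final, 2% DMSO. Master mix added: 150 μM UNAG, 150 μM PEP, 2 mM DTT, 25 mM Tris-HCl pH 7.5; 37 °C 30 min. Malachite green/molybdate stop, A625 after 5 min, no-enzyme background subtracted; three independent experiments.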

[4] = molecular target: UDP-N-acetylglucosamine 1-carboxyvinyltransferase (Escherichia coli K-12) (UniProt P0A749); experiment: Inhibition of wild type his tagged Escherichia coli K12 MurA at 2 uM using UDP-N-acetylglucosamine as substrate […] for 15 mins followed by DTT and PEP addition and measured after 30 mins by malachite green based microplate reader analysis relative to control; conditions: time 45.0 min
[5] = molecular target: UDP-N-acetylglucosamine 1-carboxyvinyltransferase (Escherichia coli K-12) (UniProt P0A749); experiment: Inhibition of wild type his tagged Escherichia coli K12 MurA at 0.2 uM using UDP-N-acetylglucosamine as substrate preincubated with substrate for 15 mins prior to compound addition for 15 mins followed by DTT and PEP addition by dilution assay
Procedure, shortened: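 His-tagged WT MurA (30 μg) preincubated with 400 μM UNAG for 15 min, then with inhibitor (10 μM) for another 15 min. Mixture diluted 1:50 into master mix of 150 μM UNAG, 150 μM PEP, 2 mM DTT and 25 mM Tris-HCl pH 7.5 (final), giving 0.2 μM inhibitor; incubated 37°C 30 min. Malachite green/molybdate stop, A625 after 5 min, minus no-enzyme blank; three independent experiments.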

[6] = Stability in human plasma assessed as degradation at measured after 4 hrs by HPLC-MS analysis; format: ADME, cell-free; conditions: read-out: Drug degradation
[7] = Stability in human plasma assessed as half life at by HPLC-MS analysis; format: ADME, cell-free
[8] = Stability in human S9 fractions assessed as degradation at measured after 2 hrs by HPLC-MS analysis; format: ADME, subcellular, Liver, S9 fraction; conditions: read-out: Drug degradation
[9] = Stability in human S9 fractions assessed as half life at by HPLC-MS analysis; format: ADME, subcellular, Liver, S9 fraction
HepG2 = experiment: Cytotoxicity against human HepG2 cells at upto 100 uM incubated for 24 hrs by MTT assay; format: toxicity, cell-based; conditions: hepg2, 24 h
Procedure, shortened: (§1)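 MRC-5 (20,000/well) or HepG2 (25,000/well) seeded, treated next day for 24 h with eight concentrations up to 100 μM (DMSO solutions). Viability by MTT: medium replaced with 0.5 mg/ml MTT in DMEM, cells lysed in DMSO, absorbance at 560 nm. Three independent experiments.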

MRC5 = experiment: Cytotoxicity against human MRC5 cells at upto 100 uM incubated for 24 hrs by MTT assay; format: toxicity, cell-based; conditions: mrc5, 24 h; procedure, shortened: as §1

Sequence of UDP-N-acetylglucosamine 1-carboxyvinyltransferase (Escherichia coli K-12) (P0A749 whole entry): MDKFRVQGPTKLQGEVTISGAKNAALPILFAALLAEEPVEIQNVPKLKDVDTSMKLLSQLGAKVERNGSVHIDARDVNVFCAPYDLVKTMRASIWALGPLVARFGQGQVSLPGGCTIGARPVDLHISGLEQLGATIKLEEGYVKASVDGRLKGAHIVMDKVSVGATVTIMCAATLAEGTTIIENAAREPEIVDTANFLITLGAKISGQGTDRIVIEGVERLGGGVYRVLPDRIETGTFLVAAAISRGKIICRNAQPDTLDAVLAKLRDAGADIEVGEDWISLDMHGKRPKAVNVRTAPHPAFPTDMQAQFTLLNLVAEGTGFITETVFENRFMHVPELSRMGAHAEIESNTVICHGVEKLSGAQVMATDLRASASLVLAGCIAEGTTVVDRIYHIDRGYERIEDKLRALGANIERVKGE
Sequence of UDP-N-acetylglucosamine 1-carboxyvinyltransferase (P0A749 whole entry): as above
Sequence of UDP-N-acetylglucosamine 1-carboxyvinyltransferase (Escherichia coli K-12), P0A749 [C115D] (P0A749 whole entry C115D): as the sequence (P0A749 whole entry) above, with C115D counted along it

Row | Structure (SMILES) | inhibition [1] | IC50 [2] | other results
1 | CCOC(=O)C1=C(O)C(=O)N(Cc2ccc(Cl)cc2)C1c1ccc(-c2ccccc2)cc1 (centres undefined) | 40% | – | –
2 | CCOC(=O)C1=C(O)C(=O)N(c2nc3ccc(C)cc3s2)C1c1ccc(-c2ccc(C(F)(F)F)cc2Cl)o1 (centres undefined) | 94% | 4.8 µM | –
3 | COC(=O)C1=C(O)C(=O)N(c2nc3ccc(C)cc3s2)C1c1ccc(-c2ccc(Cl)cc2)o1 (centres undefined) | 59% | 16 µM | –
4 | CCOC(=O)C1=C(O)C(=O)N(c2nc3cc(C)c(C)cc3s2)C1c1ccc(-c2ccccc2)cc1 (centres undefined) | 85% | 5.8 µM | –
5 | CCOC(=O)C1=C(O)C(=O)N(c2nc3ccc(C)cc3s2)C1c1ccccc1 (centres undefined) | 26% | – | –
6 | CCOC(=O)C1=C(O)C(=O)N(c2nc3ccccc3s2)C1c1ccccc1 (centres undefined) | 0% | – | –
7 | CCOC(=O)C1=C(O)C(=O)N(c2nc3ccc(Cl)cc3s2)C1c1ccccc1 (centres undefined) | 14% | – | –
8 | CCOC(=O)C1=C(O)C(=O)N(c2nc3ccc(C)cc3s2)C1c1ccco1 (centres undefined) | 21% | – | –
9 | CCOC(=O)C1=C(O)C(=O)N(c2nc3ccc(C)cc3s2)C1c1ccc(OC)c2ccccc12 (centres undefined) | 74% | 9.5 µM | –
10 | CCOC(=O)C1=C(O)C(=O)N(c2nc3c(Cl)cccc3s2)C1c1ccc(-c2ccccc2)cc1 (centres undefined) | 73% | 7 µM | –
11 | CCOC(=O)C1=C(O)C(=O)N(c2nc3ccc(C(F)(F)F)cc3s2)C1c1ccc(-c2ccccc2)cc1 (centres undefined) | 70% | 6.1 µM | –
12 | C[C@@H]1O[C@@H]1P(=O)(O)O [FOSFOMYCIN] | 78% | 5.3 µM | inhibition [3]: -4%; inhibition [4]: 31%; inhibition [5]: Active
13 | CCOC(=O)C1=C(O)C(=O)N(c2nc3ccc(C)cc3s2)C1c1ccccc1-c1cccs1 (centres undefined) | 50% | 22 µM | –
14 | CCOC(=O)C1=C(O)C(=O)N(c2nc3c(C)cccc3s2)C1c1ccccc1 (centres undefined) | 0% | – | –
15 | CCOC(=O)C1=C(O)C(=O)N(c2nc3c(Cl)cccc3s2)C1c1ccccc1 (centres undefined) | 18% | – | –
16 | CCOC(=O)C1=C(O)C(=O)N(c2nc3c(s2)CCCC3)C1c1ccccc1 (centres undefined) | 14% | – | –
17 | CCOC(=O)C1=C(O)C(=O)N(c2nc3ccc(C)cc3s2)C1c1ccc(-c2ccc(Cl)cc2)o1 (centres undefined) | 75% | 9.9 µM | –
18 | CCOC(=O)C1=C(O)C(=O)N(c2ccc(Cl)cc2)C1c1ccc(Cl)cc1 (centres undefined) | 14% | – | –
19 | CCOC(=O)C1=C(O)C(=O)N(c2nc3ccccc3s2)C1c1ccc(-c2ccccc2)cc1 (centres undefined) | 45% | – | –
20 | Cc1ccc2nc(N3C(=O)C(O)=C(C(=O)OCCO)C3c3ccc(-c4ccc(Cl)cc4)o3)sc2c1 (centres undefined) | 43% | – | –
21 | CCOC(=O)C1=C(O)C(=O)N(c2nc3c(OC)cccc3s2)C1c1ccc(-c2ccccc2)cc1 (centres undefined) | 31% | 25 µM | –
22 | CCOC(=O)C1=C(O)C(=O)N(c2nc3ccc(C)cc3s2)C1c1nc2ccccc2s1 (centres undefined) | 12% | – | –
23 | CCOC(=O)C1=C(O)C(=O)N(c2ccccc2)C1c1ccc(-c2ccccc2)cc1 (centres undefined) | 13% | – | –
24 | CCCCNc1ccc(C(=O)OCCN(C)C)cc1 [TETRACAINE] | – | – | metabolised at 4 h [6]: 100%; t1/2 [7]: 20 min

Row | Structure (SMILES) | inhibition [1] | IC50 [2] | other results
25 | CCOC(=O)C1=C(O)C(=O)N(c2nc3c(F)cc(F)cc3s2)C1c1ccc(-c2ccccc2)cc1 (centres undefined) | 76% | 7.5 µM | –
26 | CCOC(=O)C1=C(O)C(=O)N(c2nc3ccc(C)cc3s2)C1c1ccccc1-c1ccccc1 (centres undefined) | 57% | 17 µM | –
27 | CCOC(=O)C1=C(O)C(=O)N(c2nc3ccc(Oc4ccccc4)cc3s2)C1c1ccccc1 (centres undefined) | 53% | 17 µM | –
28 | CCOC(=O)C1=C(O)C(=O)N(c2nc3ccc(C)cc3s2)C1c1cccc2ccccc12 (centres undefined) | 54% | 15 µM | –
29 | CCOC(=O)C1=C(O)C(=O)N(c2nc3ccc(C)cc3s2)C1c1ccc(-c2ccc(Cl)nn2)cc1 (centres undefined) | 36% | – | –
30 | CCOC(=O)C1=C(O)C(=O)N(c2nc3ccc(C)cc3s2)C1c1ccc2ccccc2c1 (centres undefined) | 44% | – | –
31 | CC(C)(C)OC(=O)C1=C(O)C(=O)N(c2nc3ccc(Cl)cc3s2)C1c1ccccc1 (centres undefined) | 38% | – | –
32 | CCOC(=O)C1=C(O)C(=O)N(c2nc3ccc(Cl)cc3s2)C1c1ccc(Cl)cc1 (centres undefined) | 34% | – | –
33 | CCOC(=O)C1=C(O)C(=O)N(c2nc3ccc(C)cc3s2)C1c1cccnc1 (centres undefined) | 29% | – | –
34 | CCOC(=O)C1=C(O)C(=O)N(c2nc3ccc(C)cc3s2)C1c1cc(-c2ccccc2)cs1 (centres undefined) | 72% | 9.9 µM | –
35 | CCOC(=O)C1=C(O)C(=O)N(c2nc3ccc(OC)cc3s2)C1c1ccc(-c2ccccc2)cc1 (centres undefined) | 51% | 22 µM | –
36 | Cc1ccc2nc(N3C(=O)C(O)=C(C(=O)OC(C)(C)C)C3c3ccccc3)sc2c1 (centres undefined) | 38% | – | –
37 | Cc1cccc2sc(N3C(=O)C(O)=C(C(=O)OC(C)(C)C)C3c3ccccc3)nc12 (centres undefined) | 67% | 11 µM | –
38 | CCOC(=O)C1=C(O)C(=O)N(c2nc3ccc(C)cc3s2)C1c1ccc(-c2ccccc2)cc1 (centres undefined) | 76% | 8.5 µM | –
39 | CCOC(=O)C1=C(O)C(=O)N(c2nc3ccc(C)cc3s2)C1c1ccc(-c2ccccc2)o1 (centres undefined) | 37% | – | –
40 | CCOC(=O)C1=C(O)C(=O)N(c2nc3ccc(Br)cc3s2)C1c1ccc(-c2ccccc2)cc1 (centres undefined) | 52% | 21 µM | –
41 | CCOC(=O)C1=C(O)C(=O)N(c2ccc(-c3ccccc3)cc2)C1c1ccccc1 (centres undefined) | 19% | – | –
42 | CCOC(=O)C1=C(O)C(=O)N(c2nc3c(ccc4ccccc43)s2)C1c1ccccc1 (centres undefined) | 36% | – | –
43 | CCOC(=O)C1=C(O)C(=O)N(c2nc3ccc(C)cc3s2)C1c1ccc(O)cc1 (centres undefined) | 23% | – | –
44 | CCOC(=O)C1=C(O)C(=O)N(c2nc3ccc(C)cc3s2)C1c1cccs1 (centres undefined) | 14% | – | –
45 | CCOC(=O)C1=C(O)C(=O)N(c2nc3ccc(C)cc3s2)C1c1ccc2cc(O)ccc2c1 (centres undefined) | 43% | – | –
46 | C[C@]12CC[C@H]3[C@@H](CCC4=CC(=O)CC[C@@]43C)[C@@H]1CC[C@@H]2O [TESTOSTERONE] | – | – | metabolised at 2 h [8]: 89%; t1/2 [9]: 5.9 min
47 | CCOC(=O)C1=C(O)C(=O)N(c2nc3ccc(Cl)cc3s2)C1c1ccc(-c2ccccc2)cc1 (centres undefined) | 78% | 5.1 µM | Activity (HepG2): Non-Toxic; Activity (MRC5): Non-Toxic
